High-throughput results: PubChem, Johns Hopkins Ion Channel Center
Shown are actives, neighbours in structure and some others; about 3.5% of the full set was active somewhere.
RGS4 act = potentiators or activators of RGS4; 0.92% of 310,000 active; B-score at 10 µM; HEK293 M3R/inducible RGS4, carbachol calcium flux Fluo4; hits give low values; AID 463111;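 active means B-score of the integrated calcium signal more than 4 SD below the library mean, with starting fluorescence not abnormally high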;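 further: negative B-score means reduced calcium response which marks RGS4 activation or potentiation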
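Material: Inducible-RGS4 HEK293 cells carrying M3 receptor; also added: carbachol at ECmax as muscarinic agonist stimulus; incubation: compound preincubation 20 min at room temperature before agonist; signal: Fluo4-AM (2 µM) calcium-flux fluorescence, kinetic read; measure: integrated calcium ratio converted to B score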
MrgX1 agonist = agonists of human MrgX1 receptor | Q96LB2 | MrgX1-HEK293 cells, Fluo-4 calcium fluorescence, agonist mode; hits give high values | B-score at 10 µM | 0.44% of 310,000 active;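 active means calcium response B-score plate-corrected fluorescence ratio at least 3 library SD, with starting fluorescence B-score inside 5 SD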
Target sequence (Q96LB2 whole entry, looked up): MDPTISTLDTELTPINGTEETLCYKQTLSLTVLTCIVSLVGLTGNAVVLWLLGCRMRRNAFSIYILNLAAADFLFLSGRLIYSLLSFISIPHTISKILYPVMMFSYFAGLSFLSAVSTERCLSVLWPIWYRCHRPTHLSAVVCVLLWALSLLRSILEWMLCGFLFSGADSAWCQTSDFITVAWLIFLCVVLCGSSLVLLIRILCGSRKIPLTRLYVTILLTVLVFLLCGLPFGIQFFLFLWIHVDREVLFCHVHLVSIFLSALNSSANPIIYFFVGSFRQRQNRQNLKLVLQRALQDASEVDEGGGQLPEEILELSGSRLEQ
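Material: MrgX1-expressing HEK293 cells; input: 15,000 cells per well; doses: test compound given as first of three sequential additions; schedule: overnight plating before 1 h dye loading; technique: Fluo-4 NW calcium-flux fluorescence, kinetic read; evaluation: baseline-normalised fluorescence change ratio, B-scored; control set: plate-wise positive and negative controls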
RGS4 inh = human RGS4 inhibition; P49798; HEK293 M3R/RGS4 inducible, Fluo-4 calcium flux; hits give high values; triggered by carbachol at its EC20; B-score at 10 µM; 0.45% of 310,000 active; AID 463165;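 active means B-score, a plate-corrected calcium signal, over three deviations above library mean, with baseline fluorescence within five deviations of library mean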;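 further: RGS4 expression induced by doxycycline in cells with stable M3 receptor; B-score is computed from the integrated fluorescence ratio over baseline after carbachol; higher B-score means a larger calcium signal and so more RGS4 inhibition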
MrgX1 allo act = allosterically activates human MrgX1 receptor signaling. MrgX1-HEK293, Fluo-4 calcium flux, FDSS; hits give high values. B-score at 10 µM. 0.63% of 310,000 active;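 active means plate-corrected calcium response at least 3 library SD above typical, normal starting fluorescence, not activating the receptor alone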;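 further: compound read alongside a low EC10 to EC30 dose of BAM8-22 agonist; peak minus trough fluorescence over baseline measured at the second addition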
MrgX1 antag = blocks BAM8-22 activation of human MrgX1 receptor; B-score at 10 µM; 1.3% of 310,000 active; Q96LB2; MRGX1-HEK293 calcium flux, Fluo-4, BAM8-22 antagonism; hits give low values;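 active means calcium-response B-score plate-corrected more than 3 library SD below zero, starting fluorescence within 5 deviations, no agonist response on first addition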;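 further: peak minus trough fluorescence over baseline after final BAM8-22 challenge near maximal dose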
* hit, by the source's call.

For CC[N+]12CCC(CC1)C(=C(c1ccccc1)c1ccccc1)C2 the results were RGS4 act -10*, MrgX1 agonist inactive, RGS4 inh inactive, MrgX1 allo act inactive and MrgX1 antag inactive.
CC[n+]1c(/C=C/C=C/c2ccc(N(C)C)cc2)sc2ccccc21 was read as RGS4 act inactive, MrgX1 agonist inactive, RGS4 inh inactive, MrgX1 allo act inactive and MrgX1 antag inactive.
CN1CCN(c2ccc([N+](=O)[O-])c3no[n+]([O-])c23)CC1 was read as RGS4 act -8.24*, MrgX1 agonist inactive, RGS4 inh inactive, MrgX1 allo act inactive and MrgX1 antag inactive.
Screening COc1cc(N2CCOCC2)ccc1/C=C1\C(=O)NC(=O)N(Cc2ccc3c(c2)OCO3)C1=O returned RGS4 act inactive, MrgX1 agonist inactive, RGS4 inh inactive, MrgX1 allo act 11.8* and MrgX1 antag inactive.
For O=c1c2ccccc2nc(CNc2ccccc2)n1-c1ccccc1 the results were RGS4 act inactive, MrgX1 agonist inactive, RGS4 inh inactive, MrgX1 allo act inactive and MrgX1 antag inactive.
CCCCCCOc1ccc(CN2CCN(CC)CC2)cc1 was read as RGS4 act -7.14*, MrgX1 agonist inactive, RGS4 inh inactive, MrgX1 allo act inactive and MrgX1 antag inactive.
Clc1cnc(Oc2ccc(Oc3ncc(Cl)cc3Cl)cc2)c(Cl)c1 was read as RGS4 act inactive, MrgX1 agonist inactive, RGS4 inh inactive, MrgX1 allo act 12.6* and MrgX1 antag inactive.
Screening CC/C(=C\C=C\[C@@H]1C=C[C@@H]2CCC[C@H]2[C@@H]1C(=O)c1ccc[nH]1)[C@@H]1O[C@@H]([C@@H](C)C(=O)O)CC[C@@H]1C returned RGS4 act -8.25*, MrgX1 agonist 35.2*, RGS4 inh inactive, MrgX1 allo act inactive and MrgX1 antag inactive.
For COC(=O)C1=C(c2ccc(S(C)(=O)=O)cc2)C[C@@H]2CC[C@H]1N2C(=O)NCc1cccc2ccccc12 the results were RGS4 act inactive, MrgX1 agonist inactive, RGS4 inh inactive, MrgX1 allo act inactive and MrgX1 antag inactive.
For O=C(c1cn(Cc2ccccc2F)c2ncccc12)C(F)(F)F the results were RGS4 act inactive, MrgX1 agonist inactive, RGS4 inh inactive, MrgX1 allo act inactive and MrgX1 antag inactive.
Screening C=C(C=O)CC1CC(O)[C@]2(C)OC3CC4OC5C[C@]6(C)O[C@]7(C)CCC8OC9C[C@]%10(C)OC%11C(C)=CC(=O)OC%11CC%10OC9C[C@@H](C)C8OC7CC6O[C@]5(C)CC5OC5C4OC3CC2O1 (stereo partly specified) returned RGS4 act inactive, MrgX1 agonist inactive, RGS4 inh inactive, MrgX1 allo act inactive and MrgX1 antag -5.41*.
Screening CCN(CC)c1ccc(/C=C2\C(=O)NC(=S)N(c3ccc(OC)cc3OC)C2=O)o1 returned RGS4 act -7.24*, MrgX1 agonist inactive, RGS4 inh inactive, MrgX1 allo act inactive and MrgX1 antag inactive.
COc1ccc(C(=O)C2CCCN(C3CSCCSC3)C2)cc1OC (stereo unspecified) was read as RGS4 act -7.48*, MrgX1 agonist inactive, RGS4 inh inactive, MrgX1 allo act inactive and MrgX1 antag inactive.
`Cc1nc2ccccc2c(=O)n1-c1cccc([N+](=O)[O-])c1` gave RGS4 act inactive, MrgX1 agonist inactive, RGS4 inh inactive, MrgX1 allo act inactive and MrgX1 antag inactive.
Screening CC(C)(C)c1cc([N+](=O)[O-])cc(C(C)(C)C)c1O returned RGS4 act inactive, MrgX1 agonist inactive, RGS4 inh inactive, MrgX1 allo act inactive and MrgX1 antag inactive.
For C=C(C=O)CC1CC(O)[C@]2(C)OC3C[C@@H]4OC5C[C@]6(C)O[C@]7(C)CCC8OC9C[C@]%10(C)OC(/C(C)=C\CO)C(O)CC%10OC9CC(C)C8OC7CC6O[C@]5(C)C/C=C\C4OC3CC2O1 (stereo partly specified) the results were MrgX1 agonist inactive, MrgX1 allo act inactive and MrgX1 antag inactive.
